Test results published in ChEMBL document CHEMBL3351648, “Synthesis and pharmacological evaluation of 6-aminonicotinic acid analogues as novel GABA(A) receptor agonists” (Eur J Med Chem, 2014).
Active and inactive are the calls of the source. The rule behind the calls is not given here.

Columns and labels:
[1] = target: GABA A receptor alpha-2/beta-2/gamma-2 (Homo sapiens) (UniProt P47870+P18507+P47869); assay: Agonist activity at human GABAAalpha2beta2gamma2S receptor expressed in tsA-201cells by FLIPR membrane potential blue assay relative to GABA
[2] = target: T1, Gamma-aminobutyric acid receptor subunit rho-1 (Homo sapiens, UniProt P24046); assay: Agonist activity at human GABAA rho1 expressed in tsA-201cells by FLIPR membrane potential blue assay
T1 sequence (P24046 whole entry): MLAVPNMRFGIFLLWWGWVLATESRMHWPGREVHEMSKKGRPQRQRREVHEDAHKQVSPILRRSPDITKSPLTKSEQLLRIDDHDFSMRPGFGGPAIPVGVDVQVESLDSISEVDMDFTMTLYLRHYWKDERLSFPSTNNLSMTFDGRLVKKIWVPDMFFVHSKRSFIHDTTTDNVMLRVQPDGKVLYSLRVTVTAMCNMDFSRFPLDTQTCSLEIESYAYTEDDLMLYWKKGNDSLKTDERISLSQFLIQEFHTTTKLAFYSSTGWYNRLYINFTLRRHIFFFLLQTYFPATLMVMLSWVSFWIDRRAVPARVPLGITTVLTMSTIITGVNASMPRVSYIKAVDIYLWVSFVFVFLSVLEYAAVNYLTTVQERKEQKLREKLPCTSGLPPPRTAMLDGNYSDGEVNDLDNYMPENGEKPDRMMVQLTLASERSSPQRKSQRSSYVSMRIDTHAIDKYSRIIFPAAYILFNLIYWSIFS
Method in brief: (§1)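 tsA201 cells (8×10^5 per 6 cm dish) were transfected with α1, α2, α3 or α5 plus β2 and γ2S cDNAs (1:1:3), or with ρ1 alone. Next day cells were replated into poly-D-lysine 96-well plates. After 16–24 h they were washed with Krebs buffer pH 7.4, given membrane-potential dye, held 30 min at 37 °C, and read at 560 nm emission. Concentration-response curves used ΔFU before versus after agonist; duplicates were run ≥3 times.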

[3] = Agonist activity at human GABAAalpha5beta2gamma2S receptor expressed in tsA-201cells by FLIPR membrane potential blue assay; format: cell membranes
[4] = target: GABA-A receptor; anion channel; assay: Displacement of [3H]muscimol from GABAA receptor in SPRD rat brain synaptic membranes by scintillation counting method; format: cell membranes
Method in brief: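 Rat synaptic membranes were thawed, homogenized in ice-cold 50 mM Tris-HCl pH 7.4, and spun at 48,000g for 10 min at 4 °C, with the wash repeated four times. Incubation was with 5 nM [3H]muscimol (final) and varying test concentrations for 60 min at 0 °C, then GF/C filtration and scintillation counting.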

[5] = target: GABA A receptor alpha-3/beta-2/gamma-2 (Homo sapiens) (UniProt P47870+P18507+P34903); assay: Agonist activity at human GABAAalpha3beta2gamma2S receptor expressed in tsA-201cells by FLIPR membrane potential blue assay relative to GABA
[6] = target: T2, GABA A receptor alpha-3/beta-2/gamma-2 (Homo sapiens, UniProt P18507+P34903+P47870); assay: Agonist activity at human GABAAalpha3beta2gamma2S receptor expressed in tsA-201cells by FLIPR membrane potential blue assay; method in brief: as §1
T2 sequence (P47870 whole entry): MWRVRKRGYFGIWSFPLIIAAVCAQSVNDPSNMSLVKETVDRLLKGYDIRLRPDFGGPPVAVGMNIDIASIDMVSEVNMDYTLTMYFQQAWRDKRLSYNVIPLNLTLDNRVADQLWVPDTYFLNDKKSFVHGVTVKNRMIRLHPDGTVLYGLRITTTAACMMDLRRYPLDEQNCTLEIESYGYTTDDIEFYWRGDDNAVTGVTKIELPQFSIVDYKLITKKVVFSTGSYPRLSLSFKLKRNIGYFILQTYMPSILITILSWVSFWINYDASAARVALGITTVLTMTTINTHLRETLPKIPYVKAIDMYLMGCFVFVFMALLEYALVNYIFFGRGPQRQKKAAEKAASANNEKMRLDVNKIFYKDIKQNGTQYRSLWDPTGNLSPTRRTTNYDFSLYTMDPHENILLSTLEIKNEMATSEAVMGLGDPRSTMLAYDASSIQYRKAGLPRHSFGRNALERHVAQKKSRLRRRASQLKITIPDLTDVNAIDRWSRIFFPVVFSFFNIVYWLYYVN
T2 sequence (P18507 whole entry): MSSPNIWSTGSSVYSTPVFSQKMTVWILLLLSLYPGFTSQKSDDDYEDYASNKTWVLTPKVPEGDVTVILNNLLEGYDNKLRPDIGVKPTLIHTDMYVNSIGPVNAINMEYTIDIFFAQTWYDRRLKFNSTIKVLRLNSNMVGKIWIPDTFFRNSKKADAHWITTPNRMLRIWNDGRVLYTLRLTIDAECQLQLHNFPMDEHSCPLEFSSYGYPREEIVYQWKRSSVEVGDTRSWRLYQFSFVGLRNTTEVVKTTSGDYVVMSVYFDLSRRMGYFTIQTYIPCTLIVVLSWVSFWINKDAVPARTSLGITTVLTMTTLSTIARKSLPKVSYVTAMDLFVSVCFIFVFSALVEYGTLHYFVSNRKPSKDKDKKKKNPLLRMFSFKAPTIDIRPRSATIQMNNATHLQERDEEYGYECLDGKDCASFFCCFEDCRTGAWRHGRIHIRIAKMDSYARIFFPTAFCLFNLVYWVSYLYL
T2 sequence (P34903 whole entry): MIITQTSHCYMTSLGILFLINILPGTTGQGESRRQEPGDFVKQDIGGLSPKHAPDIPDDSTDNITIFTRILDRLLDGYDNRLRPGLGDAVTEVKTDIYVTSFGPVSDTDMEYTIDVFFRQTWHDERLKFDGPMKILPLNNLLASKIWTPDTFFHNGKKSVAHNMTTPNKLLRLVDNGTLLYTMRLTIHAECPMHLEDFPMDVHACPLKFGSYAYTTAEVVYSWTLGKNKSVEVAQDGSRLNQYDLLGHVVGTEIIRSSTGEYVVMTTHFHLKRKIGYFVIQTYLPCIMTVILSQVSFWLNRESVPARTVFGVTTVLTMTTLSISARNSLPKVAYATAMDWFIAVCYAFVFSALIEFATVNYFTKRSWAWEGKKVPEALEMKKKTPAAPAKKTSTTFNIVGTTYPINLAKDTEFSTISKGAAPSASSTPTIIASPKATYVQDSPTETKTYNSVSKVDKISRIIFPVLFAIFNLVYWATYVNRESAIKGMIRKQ

[7] = target: T3, GABA-A receptor; alpha-1/beta-2/gamma-2 (Homo sapiens, UniProt P14867+P47870+P18507); assay: (§2) Agonist activity at human GABAAalpha1beta2gamma2S receptor expressed in tsA-201cells by FLIPR membrane potential blue assay; conditions: tsa-201; method in brief: as §1
T3 sequence (P14867 whole entry): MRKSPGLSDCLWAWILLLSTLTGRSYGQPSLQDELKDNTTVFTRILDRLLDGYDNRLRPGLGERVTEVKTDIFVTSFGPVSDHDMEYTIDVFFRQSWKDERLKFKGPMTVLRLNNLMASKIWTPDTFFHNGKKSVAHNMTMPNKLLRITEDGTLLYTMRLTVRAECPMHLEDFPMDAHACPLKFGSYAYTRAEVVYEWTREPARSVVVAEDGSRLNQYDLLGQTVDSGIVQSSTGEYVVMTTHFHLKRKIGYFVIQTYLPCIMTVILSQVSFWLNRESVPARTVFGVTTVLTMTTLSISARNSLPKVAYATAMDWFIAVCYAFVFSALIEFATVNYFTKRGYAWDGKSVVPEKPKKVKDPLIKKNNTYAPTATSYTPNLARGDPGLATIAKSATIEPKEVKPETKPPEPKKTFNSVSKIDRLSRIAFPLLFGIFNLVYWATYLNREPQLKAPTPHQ
T3 sequence (P47870 whole entry): T2 sequence (P47870 whole entry)
T3 sequence (P18507 whole entry): T2 sequence (P18507 whole entry)

[8] = target: T1, Gamma-aminobutyric acid receptor subunit rho-1; assay: Agonist activity at human GABAA rho1 expressed in tsA-201cells by FLIPR membrane potential blue assay relative to GABA
[9] = target: GABA-A receptor; alpha-1/beta-2/gamma-2 (Homo sapiens) (UniProt P14867+P47870+P18507); assay: Agonist activity at human GABAAalpha1beta2gamma2S receptor expressed in tsA-201cells at 1 mM by FLIPR membrane potential blue assay; format: cell-based
Method in brief: (§3)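 Transfected tsA201 cells (α1β2γ2S or ρ1) were loaded with membrane-potential dye in Krebs buffer pH 7.4 for 30 min at 37 °C. Compound was applied at a single 1 mM concentration. Response was read as fluorescence change at 560 nm emission before versus after addition, in duplicate on ≥3 occasions.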

[10] = target: T4, GABA A receptor alpha-2/beta-2/gamma-2 (Homo sapiens, UniProt P18507+P47869+P47870); assay: Agonist activity at human GABAAalpha2beta2gamma2S receptor expressed in tsA-201cells by FLIPR membrane potential blue assay; method in brief: as §1
T4 sequence (P47870 whole entry): T2 sequence (P47870 whole entry)
T4 sequence (P18507 whole entry): T2 sequence (P18507 whole entry)
T4 sequence (P47869 whole entry): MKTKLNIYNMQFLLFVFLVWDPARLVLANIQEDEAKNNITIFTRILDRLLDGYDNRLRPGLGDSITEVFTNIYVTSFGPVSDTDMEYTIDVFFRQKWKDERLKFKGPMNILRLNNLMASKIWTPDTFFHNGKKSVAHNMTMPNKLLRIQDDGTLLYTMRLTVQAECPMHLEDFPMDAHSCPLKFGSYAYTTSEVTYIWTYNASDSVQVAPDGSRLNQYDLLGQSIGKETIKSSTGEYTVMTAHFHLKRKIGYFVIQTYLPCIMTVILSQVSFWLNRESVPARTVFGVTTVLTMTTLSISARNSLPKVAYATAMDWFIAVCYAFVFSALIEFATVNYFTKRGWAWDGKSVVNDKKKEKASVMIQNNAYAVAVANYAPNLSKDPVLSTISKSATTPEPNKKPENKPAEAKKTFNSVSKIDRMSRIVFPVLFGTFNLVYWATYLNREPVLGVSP

tsA-201 = assay: Agonist activity at human GABAAalpha5beta2gamma2S receptor expressed in tsA-201cells by FLIPR membrane potential blue assay relative to GABA
[11] = target: T1, Gamma-aminobutyric acid receptor subunit rho-1; assay: Agonist activity at human GABAA rho1 expressed in tsA-201cells at 1 mM by FLIPR membrane potential blue assay; format: cell-based; method in brief: as §3
[12] = Dissociation constant, pKa of the compound by diode array detector method; format: physicochemical
Method in brief: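 pKa was determined by titration in methanol cosolvent at 23–48%, with three titrations per compound. An in-line diode-array detector recorded UV-Vis spectra, and the titration was mapped against the spectra of the protonated and unprotonated species.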

[13] = target: T5, GABA-A receptor; alpha-1/beta-2/gamma-2 (Homo sapiens, UniProt P14867+P18507+P47870); assay: as §2; conditions: read-out: EC50; method in brief: as §1
T5 sequence (P14867 whole entry): T3 sequence (P14867 whole entry)
T5 sequence (P47870 whole entry): T2 sequence (P47870 whole entry)
T5 sequence (P18507 whole entry): T2 sequence (P18507 whole entry)

O=C(O)C1CCNCC1 [ISONIPECOTIC ACID]
Rmax [1]: 85%
EC50 ([2]; tsa-201): Active
EC50 [3]: 2.8 µM
pEC50 [3]: 5.54
Ki [4]: 0.51 µM
Rmax [5]: 85%
EC50 [6]: 17 µM
EC50 [7]: Active
Rmax [8]: inactive
Rmax [9]: 66%
EC50 [10]: 24 µM
Rmax (tsA-201): 115%
Activity [11]: Active

O=C(O)c1cncnc1
Ki [4]: > 100 µM
pKa [12]: 1.4

Nc1ccc(C(=O)O)c(-c2ccccc2)n1
Ki [4]: > 100 µM

Nc1cccc(C(=O)O)n1
Ki [4]: > 100 µM

NC1=NCC(C(=O)O)CC1 (centres undefined)
Rmax [1]: 101%
EC50 ([2]; read-out: EC50): 2.3 µM
EC50 ([2]; read-out: pEC50 (converted)): 1.23 µM
EC50 [3]: 0.092 µM
pEC50 [3]: 7.04
Ki [4]: 0.044 µM
pKa [12]: 12.4
Rmax [5]: 93%
EC50 [6]: 1.1 µM
EC50 [13]: 2.6 µM
Rmax [8]: 64%
EC50 [10]: 0.82 µM
Rmax (tsA-201): 100%

Cc1cc(C(=O)O)cnc1N
Ki [4]: > 100 µM

CCCCc1cc(N)ncc1C(=O)O
EC50 ([2]; read-out: EC50): > 1000 µM
pEC50 ([2]; tsa-201): < 3
Ki [4]: 24 µM
EC50 [13]: > 1000 µM
pEC50 [7]: < 3

Nc1cc(-c2ccccc2)c(C(=O)O)cn1
Ki [4]: > 100 µM

Cc1cc(N)ncc1C(=O)O
EC50 ([2]; tsa-201): Active
Ki [4]: 3.6 µM
EC50 [13]: > 1000 µM
pEC50 [7]: < 3
Activity [11]: Active

Nc1cccc(CC(=O)O)n1
Ki [4]: > 100 µM

CCc1cc(N)ncc1C(=O)O
EC50 ([2]; read-out: EC50): > 1000 µM
pEC50 ([2]; tsa-201): < 3
Ki [4]: 9.3 µM
EC50 [13]: > 1000 µM
pEC50 [7]: < 3

NCc1cc(O)no1 [MUSCIMOL]
Rmax [1]: 99%
EC50 [3]: 0.054 µM
pEC50 [3]: 7.27
Rmax [5]: 97%
Rmax [8]: 98%
Rmax (tsA-201): 114%

Nc1ncc(C(=O)O)cn1
Ki [4]: > 100 µM
pKa [12]: 1.9

Nc1cc(CC(=O)O)ccn1
Ki [4]: 73 µM

O=C(O)C1=CCNCC1 [ISOGUVACINE]
Rmax [1]: 95%
EC50 ([2]; read-out: EC50): 39 µM
EC50 [3]: 0.78 µM
pEC50 [3]: 6.1
Ki [4]: 0.055 µM
Rmax [5]: 91%
EC50 [6]: 5.6 µM
EC50 [13]: 11 µM
Rmax [8]: 85%
EC50 [10]: 4.5 µM
Rmax (tsA-201): 101%

CCc1cc(C(=O)O)cnc1N
Ki [4]: > 100 µM
